Reference: ChEMBL document CHEMBL4706499, “PTG-0861: A novel HDAC6-selective inhibitor as a therapeutic strategy in acute myeloid leukaemia” (Eur J Med Chem, 2020)
Calls of active or inactive are those of the source. The rule behind the calls is not given here.

Tests used:
[1] = Cytotoxicity against human MRC9 cells measured after 72 hrs by spectrophotometer method; type: cell-based; conditions: MRC9, 72 h
MV4-11 [2] = test: Cytotoxicity against human MV4-11 cells measured after 72 hrs by spectrophotometer method; type: functional, cell-based; conditions: MV4-11, 72 h
Histone deacetylase 6 = molecular target: T1, Histone deacetylase 6 (Danio rerio, UniProt F8W4B7); test: Inhibition of N-terminal 6 His-SUMO tagged Zebrafish HDAC6 CD2 domain expressed in Escherichia coli BL21(DE3) RILP pretreated for 10 mins before FITC-M344 addition and measured after 10 mins by fluorescence polarization competition assay
T1 sequence (F8W4B7 whole entry): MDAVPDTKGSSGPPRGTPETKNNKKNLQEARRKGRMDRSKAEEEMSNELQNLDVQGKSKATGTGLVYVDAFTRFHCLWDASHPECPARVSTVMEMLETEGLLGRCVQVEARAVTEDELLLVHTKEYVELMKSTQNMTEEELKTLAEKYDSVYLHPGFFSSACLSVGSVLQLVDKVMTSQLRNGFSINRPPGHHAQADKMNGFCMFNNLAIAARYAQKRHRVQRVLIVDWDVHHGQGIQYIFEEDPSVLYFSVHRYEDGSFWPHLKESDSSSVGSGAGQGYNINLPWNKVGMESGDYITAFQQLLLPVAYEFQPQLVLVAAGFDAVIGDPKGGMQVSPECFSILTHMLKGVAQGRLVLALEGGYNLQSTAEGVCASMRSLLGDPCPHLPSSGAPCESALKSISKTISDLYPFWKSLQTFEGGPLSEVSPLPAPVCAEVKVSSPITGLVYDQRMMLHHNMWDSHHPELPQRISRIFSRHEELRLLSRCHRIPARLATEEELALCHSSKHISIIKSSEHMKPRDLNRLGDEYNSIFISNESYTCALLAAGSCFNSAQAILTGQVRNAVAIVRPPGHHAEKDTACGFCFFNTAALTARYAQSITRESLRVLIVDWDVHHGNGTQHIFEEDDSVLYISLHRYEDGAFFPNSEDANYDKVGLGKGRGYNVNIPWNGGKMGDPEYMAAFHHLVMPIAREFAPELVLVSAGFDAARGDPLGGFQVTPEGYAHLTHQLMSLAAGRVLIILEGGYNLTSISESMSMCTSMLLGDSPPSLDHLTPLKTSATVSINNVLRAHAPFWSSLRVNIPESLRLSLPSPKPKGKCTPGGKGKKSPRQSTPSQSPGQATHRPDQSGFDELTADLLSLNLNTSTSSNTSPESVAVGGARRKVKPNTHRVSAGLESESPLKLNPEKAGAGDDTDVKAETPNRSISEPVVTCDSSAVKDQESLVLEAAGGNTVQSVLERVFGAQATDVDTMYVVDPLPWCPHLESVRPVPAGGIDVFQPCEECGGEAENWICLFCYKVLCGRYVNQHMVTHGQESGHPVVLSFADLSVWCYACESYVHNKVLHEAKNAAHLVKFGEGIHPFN

[3] = Cytotoxicity against human MRC9 cells; type: functional, cell-based
[4] = Selectivity ratio of IC50 for full length recombinant human HDAC3 to IC50 for full length recombinant human HDAC6
HUVEC = test: Cytotoxicity against human HUVEC cells measured after 72 hrs by spectrophotometer method; type: cell-based
[5] = molecular target: T2, Protein deacetylase HDAC6 (Homo sapiens) (UniProt Q9UBN7); test: Inhibition of HDAC6 in human MV4-11 cells assessed as increase in acetylation of alpha tubulin at 0.5 uM measured after 6 hrs by Western blot assay relative to histone H3 acetylation; type: cell-based
T2 sequence (whole entry): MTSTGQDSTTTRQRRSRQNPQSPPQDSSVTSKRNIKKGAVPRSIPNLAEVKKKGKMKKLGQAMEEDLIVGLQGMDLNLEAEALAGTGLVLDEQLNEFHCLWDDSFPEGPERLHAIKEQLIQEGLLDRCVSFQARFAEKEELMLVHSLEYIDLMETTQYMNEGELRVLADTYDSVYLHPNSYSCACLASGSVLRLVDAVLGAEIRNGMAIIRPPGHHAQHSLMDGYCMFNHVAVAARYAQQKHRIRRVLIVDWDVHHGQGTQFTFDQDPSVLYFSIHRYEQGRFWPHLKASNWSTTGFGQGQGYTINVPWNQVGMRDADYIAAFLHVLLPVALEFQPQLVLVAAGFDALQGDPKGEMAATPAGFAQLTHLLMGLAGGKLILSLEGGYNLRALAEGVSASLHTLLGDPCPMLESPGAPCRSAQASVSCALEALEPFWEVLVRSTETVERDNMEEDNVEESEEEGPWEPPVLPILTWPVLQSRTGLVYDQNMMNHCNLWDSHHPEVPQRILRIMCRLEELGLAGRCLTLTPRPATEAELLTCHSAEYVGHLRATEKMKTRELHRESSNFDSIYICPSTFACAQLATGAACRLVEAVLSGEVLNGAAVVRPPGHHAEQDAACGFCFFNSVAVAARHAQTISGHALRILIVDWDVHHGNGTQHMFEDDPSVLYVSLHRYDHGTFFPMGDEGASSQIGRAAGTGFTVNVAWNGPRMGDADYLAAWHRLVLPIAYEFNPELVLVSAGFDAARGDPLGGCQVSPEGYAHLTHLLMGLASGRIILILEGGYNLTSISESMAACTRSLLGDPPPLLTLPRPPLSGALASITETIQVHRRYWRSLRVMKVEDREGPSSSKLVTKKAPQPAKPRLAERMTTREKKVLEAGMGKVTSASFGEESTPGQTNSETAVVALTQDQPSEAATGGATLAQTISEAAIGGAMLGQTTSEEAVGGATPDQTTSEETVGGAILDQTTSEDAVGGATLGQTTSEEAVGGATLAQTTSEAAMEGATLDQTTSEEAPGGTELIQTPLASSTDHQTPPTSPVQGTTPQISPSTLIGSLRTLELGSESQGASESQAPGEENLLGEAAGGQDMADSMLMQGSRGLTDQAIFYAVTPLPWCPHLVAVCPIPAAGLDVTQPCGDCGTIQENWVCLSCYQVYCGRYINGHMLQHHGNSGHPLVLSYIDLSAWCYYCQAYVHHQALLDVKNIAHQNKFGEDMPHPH
Outline: (§1)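 MV4-11 cells were exposed to a range of concentrations for 6 h. Protein extracts were run on SDS-PAGE and immunoblotted for acetylated α-tubulin, acetylated histone H3 and acetylated histone H4, with HSC70 as the loading reference. A representative blot of three independent experiments is shown.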

MV4-11 [6] = test: Induction of apoptosis in human MV4-11 cells assessed as late apoptotic cells at 4 microM measured after 18 hrs by Annexin V/Propidium iodide stain based Flow cytometry assay (reference value: 4.91%); type: functional
[7] = molecular target: Class 1 histone deacetylase (Homo sapiens) (UniProt Q13547+O15379+Q92769+Q9BY41); test: Inhibition of HDAC class 1 in human MV4-11 cells assessed as upregulation of acetylation of H3 histone at 5 uM measured after 6 hrs by Western blot assay; type: cell-based; outline: as §1
MM1.S = test: Cytotoxicity against human MM1.S cells measured after 72 hrs by spectrophotometer method; type: functional, cell-based
Fibroblast [8] = test: Cytotoxicity against pooled human fibroblasts measured after 72 hrs by spectrophotometer method; type: cell-based
RPMI-8226 = test: Cytotoxicity against human RPMI-8226 cells measured after 72 hrs by spectrophotometer method; type: functional, cell-based; conditions: RPMI-8226, 72 h
Fibroblast [9] = test: Cytotoxicity against human fibroblasts measured after 72 hrs by spectrophotometer method; type: cell-based
[10] = molecular target: T2, Protein deacetylase HDAC6 (Homo sapiens); test: Inhibition of HDAC6 in human MV4-11 cells assessed as increase in acetylation of alpha tubulin at 0.5 uM measured after 6 hrs by Western blot assay relative to histone H4 acetylation; type: cell-based; outline: as §1

Chain of Class 1 histone deacetylase (Homo sapiens) (O15379 whole entry, looked up): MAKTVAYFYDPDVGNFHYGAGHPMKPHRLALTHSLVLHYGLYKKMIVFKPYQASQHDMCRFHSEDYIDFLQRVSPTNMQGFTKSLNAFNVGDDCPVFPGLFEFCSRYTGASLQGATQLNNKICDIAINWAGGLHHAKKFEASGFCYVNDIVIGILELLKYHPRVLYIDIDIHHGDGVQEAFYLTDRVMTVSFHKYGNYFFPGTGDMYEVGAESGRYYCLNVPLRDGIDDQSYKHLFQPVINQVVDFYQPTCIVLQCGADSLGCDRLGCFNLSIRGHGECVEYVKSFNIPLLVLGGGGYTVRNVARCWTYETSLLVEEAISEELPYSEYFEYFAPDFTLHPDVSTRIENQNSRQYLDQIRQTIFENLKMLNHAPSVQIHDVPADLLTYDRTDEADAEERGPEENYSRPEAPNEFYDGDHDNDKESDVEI
Chain of Class 1 histone deacetylase (Homo sapiens) (Q13547 whole entry, looked up): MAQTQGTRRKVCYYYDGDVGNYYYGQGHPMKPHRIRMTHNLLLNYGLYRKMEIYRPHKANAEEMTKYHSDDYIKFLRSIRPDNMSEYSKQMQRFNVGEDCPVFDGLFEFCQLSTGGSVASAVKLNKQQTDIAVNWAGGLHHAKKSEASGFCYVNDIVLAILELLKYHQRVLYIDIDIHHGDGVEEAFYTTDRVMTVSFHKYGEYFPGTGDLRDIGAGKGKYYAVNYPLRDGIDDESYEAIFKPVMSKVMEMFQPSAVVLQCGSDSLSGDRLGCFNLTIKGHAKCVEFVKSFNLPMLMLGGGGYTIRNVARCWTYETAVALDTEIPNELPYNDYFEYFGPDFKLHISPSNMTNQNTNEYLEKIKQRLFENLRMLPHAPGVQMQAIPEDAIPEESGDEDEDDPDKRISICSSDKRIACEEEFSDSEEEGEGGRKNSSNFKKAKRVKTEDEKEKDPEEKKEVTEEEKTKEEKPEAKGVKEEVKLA
Chain of Class 1 histone deacetylase (Homo sapiens) (Q92769 whole entry, looked up): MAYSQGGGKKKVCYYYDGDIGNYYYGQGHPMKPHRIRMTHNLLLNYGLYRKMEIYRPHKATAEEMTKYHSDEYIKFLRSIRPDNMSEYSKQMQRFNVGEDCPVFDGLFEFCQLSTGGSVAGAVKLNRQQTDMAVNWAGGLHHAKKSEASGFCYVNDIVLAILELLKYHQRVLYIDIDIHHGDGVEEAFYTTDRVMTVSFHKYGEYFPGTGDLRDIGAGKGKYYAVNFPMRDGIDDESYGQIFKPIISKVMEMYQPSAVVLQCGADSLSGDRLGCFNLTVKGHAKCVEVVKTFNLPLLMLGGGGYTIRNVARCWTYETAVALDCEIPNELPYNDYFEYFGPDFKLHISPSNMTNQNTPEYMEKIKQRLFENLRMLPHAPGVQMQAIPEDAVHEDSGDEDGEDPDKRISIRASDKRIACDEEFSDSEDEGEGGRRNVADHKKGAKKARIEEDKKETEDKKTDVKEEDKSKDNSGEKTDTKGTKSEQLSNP
Chain of Class 1 histone deacetylase (Homo sapiens) (Q9BY41 whole entry, looked up): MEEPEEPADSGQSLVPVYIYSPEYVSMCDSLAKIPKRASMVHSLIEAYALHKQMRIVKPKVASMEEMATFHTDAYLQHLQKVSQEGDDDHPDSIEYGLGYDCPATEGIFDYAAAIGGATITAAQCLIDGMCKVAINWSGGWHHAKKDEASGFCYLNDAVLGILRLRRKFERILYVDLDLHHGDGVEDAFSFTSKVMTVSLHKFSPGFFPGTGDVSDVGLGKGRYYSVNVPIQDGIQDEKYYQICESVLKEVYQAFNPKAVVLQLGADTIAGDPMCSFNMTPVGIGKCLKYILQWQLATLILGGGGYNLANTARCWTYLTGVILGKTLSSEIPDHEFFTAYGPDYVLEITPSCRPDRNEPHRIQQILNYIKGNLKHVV

| IC50 (Histone deacetylase 6) [nM] | Ratio IC50 [4] | Activity [5] | inhibition [7] | Activity [10] | Structure (SMILES) | IC50 [1] [nM] | IC50 (MV4-11 [2]) [nM] | IC50 [3] [nM] | IC50 (HUVEC) [nM] | Activity (MV4-11 [6]) [%] | IC50 (MM1.S) [nM] | IC50 (Fibroblast [8]) [nM] | IC50 (RPMI-8226) [nM] | IC50 (Fibroblast [9]) [nM] |
| --- | --- | --- | --- | --- | --- | --- | --- | --- | --- | --- | --- | --- | --- | --- |
| 90 |  |  |  |  | O=C(CCCCCCNC(=O)c1cnc(N(c2ccccc2)c2ccccc2)nc1)NO [RICOLINOSTAT] | > 15000 | 656 |  |  |  |  |  |  |  |
| 269 | 7.66 |  |  |  | CC(C)(C)c1ccc(C(=O)Nc2ccc(C(=O)NO)cc2)cc1 | > 25000 |  | > 25000 |  |  |  |  |  |  |
| 154 |  | Active | Active | Active | O=C(CCCCCCNC(=O)c1cnc(N(c2ccccc2)c2ccccc2Cl)nc1)NO [CITARINOSTAT] | > 25000 | 1240 |  | 4900 | 17 | 1520 | 7400 | 3160 | 5700 |
